Assay outcomes as filed in PubChem BioAssay.
Compounds with a hit are over-represented: about 3.6% of the library has one in this group of screens.
SENP1 FRET inh: inhibitors of human SENP1 SUMO protease catalytic domain. 360,000 tested, 0.21% active. recombinant SENP1 catalytic domain, CyPet-SUMO1-YPet FRET cleavage. Q9P0U3. inhibition, % at 10 µM;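 active means inhibition at least 30% at 10 µM, raw YFP signal under a set limit, fluorescence ratio 0.5 to 1.5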;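 further: 0% = enzyme with DMSO and 100% = no enzyme wells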
Target sequence (Q9P0U3 419-644 limits assumed): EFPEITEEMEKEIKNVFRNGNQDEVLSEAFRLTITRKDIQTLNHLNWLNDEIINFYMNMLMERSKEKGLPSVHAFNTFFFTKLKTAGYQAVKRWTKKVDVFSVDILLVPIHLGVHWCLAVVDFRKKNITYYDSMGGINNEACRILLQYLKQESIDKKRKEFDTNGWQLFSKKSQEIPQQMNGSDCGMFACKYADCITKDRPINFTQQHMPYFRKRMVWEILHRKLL
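System: Recombinant human SENP1 catalytic domain, His6-tagged | Incubation: Enzyme reaction for 50 min at room temperature, dark | Medium: Tris pH 8 with BME, BSA, NP40 and catalase | Also added: 25 nM SUMO1 FRET substrate | Compound: 10 µM single point, 0.5% DMSO | Measured by: FRET fluorescence in CFP and YFP emission channels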
ATG4B inhibitor: blocks human ATG4B protease cleavage of LC3 substrate | Q9Y4P1 | ATG4B cleavage of LC3-PLA2, NBD-HPC fluorescence, 1 h | inhibition, % at 8.33 µM | 340,000 tested, 0.51% active | AID 504462; in the data active means inhibition above about 40%
NadD inh: NadD (S. aureus) enzyme inhibition. 360,000 tested, 0.78% active. inhibition, % at 20 µM. purified NadD enzyme, colorimetric absorbance read-out. AID 602399; in the data active means inhibition above about 26%
UCH37 DUB inh: blocks the human deubiquitinase UCH37; inhibition, % (no concentration beside the values); Q9Y5K5; AID 588478; purified proteasome/UCH37, Ub-AMC cleavage fluorescence; 330,000 tested, 0.33% active;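 active means mean inhibition over replicate wells above about 20%, limit read from the data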;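 further: 0% = compound-free wells with enzyme and 100% = wells lacking proteasome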
Target sequence (Q9Y5K5 whole entry, looked up): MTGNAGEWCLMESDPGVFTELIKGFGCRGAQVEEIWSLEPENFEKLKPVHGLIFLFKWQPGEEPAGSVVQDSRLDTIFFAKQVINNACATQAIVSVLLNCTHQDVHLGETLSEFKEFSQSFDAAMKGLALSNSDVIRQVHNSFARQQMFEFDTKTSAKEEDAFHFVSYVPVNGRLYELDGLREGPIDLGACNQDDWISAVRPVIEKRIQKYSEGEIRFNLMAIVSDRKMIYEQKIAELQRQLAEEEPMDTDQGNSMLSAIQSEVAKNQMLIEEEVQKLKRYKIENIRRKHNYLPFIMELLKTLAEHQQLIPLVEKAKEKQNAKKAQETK
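Reagent: Ub-AMC substrate; assay system: Proteasome-associated human UCH37 deubiquitinase; controls: no-proteasome and no-compound wells; read-out: % inhibition of Ub-AMC cleavage fluorescence; timing: 30 min preincubation with enzyme, 25 min cleavage at room temperature; signal: AMC fluorescence from Ub-AMC cleavage, excitation 355 nm, emission 460 nm; buffer or medium: Tris-HCl pH 7.4 plus ovalbumin, ATP-MgCl2, DTT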
NR3A LBD binder: modulates the human NR3A ligand-binding domain; NR3A LBD differential scanning fluorimetry, Tm shift; 0% = protein alone, 100% = glycine-bound protein; Tm shift relative to glycine control, % at 25 µM; 340,000 tested, 2.5% active; AID 1259313;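 active means melting temperature shift of at least 10% of the positive control shift, at one fixed dose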
* marks the source's active call; other numbers are inactive results; nt = no result shown.

SMILES	SENP1 FRET inh	ATG4B inhibitor	NadD inh	UCH37 DUB inh	NR3A LBD binder
Clc1ccc(-n2cccc2C=Nn2cnnc2)cc1	nt	nt	nt	7.2	nt
CCOC(=O)C1CCN(C(=O)c2cc(S(=O)(=O)N(C)C)ccc2N2CCCC2)CC1	-1.6	-2.3	1.2	7.6	-0.6
CCCOc1ccc(-c2nc(C#N)c(N3CCC(C(N)=O)CC3)o2)cc1	0.7	6.8	-4.4	-114.7	2.0
N#Cc1cccc(C#N)c1Oc1ccc(S(=O)(=O)Nc2ccc(Cl)cc2)cc1	-2.1	0.5	-6.4	4.1	10.1*
CC(C)c1ccc(S(=O)(=O)/N=C2\C=C(NS(=O)(=O)c3ccccc3)C(=O)c3ccccc32)cc1	3.3	-29.5	41.3*	9.1	1.3
O=C(O)CC(C(=O)O)N1C(=O)/C(=C/c2ccc(-c3nc4ccccc4s3)o2)SC1=S (stereo not given)	-12.8	67.5*	23.3	11.3	5.8
C[C@@H]1C[C@@H]2O[C@H]2C=CC=CC(=O)Cc2c(Cl)c(O)cc(O)c2C(=O)O1	nt	nt	nt	-0.6	nt
O=C(O)CCN1C(=O)/C(=C/c2ccc(-c3nc4ccccc4s3)o2)SC1=S	-62.3	6.7	29.6	17.1	2.2
C[C@@H]1CN([C@H](C)CO)C(=O)c2cccc(NC(=O)Nc3ccc(F)cc3)c2O[C@H]1CN(C)C(=O)Nc1ccc(C(F)(F)F)cc1	1.6	-15.6	-10.7	-0.4	14.7*
CCOC(=O)c1c(-c2ccccc2)csc1NC(=O)CCN1C(=O)c2ccccc2C1=O	-0.1	6.1	-9.2	-0.8	-0.2
CC(=NNC(=S)NC(C)C)c1ccco1	nt	nt	nt	3.7	nt
O=C(Nc1ccccc1)Nc1nnc(-c2cccs2)s1	-1.3	-1.4	6.8	-12.8	22.0*
COc1ccccc1CC1S/C(=N/N=Cc2ccco2)NC1=O (stereo not given)	nt	nt	nt	10.0	nt
Cc1ccc(NC(=O)Cn2c(O)c(N=NC(=O)c3cc4ccccc4cc3O)c3ccccc32)cc1	6.8	4.4	46.0*	19.0	6.2
CCOC(=O)c1cc2sccc2n1CC(=O)N1c2ccccc2CC1C (stereo not given)	-0.4	1.9	1.5	2.9	12.0*
Cc1ccc(Nc2ccc(NCc3ccccc3)nn2)cc1C	-2.2	23.5	-8.6	0.8	-6.5
O=[N+]([O-])c1ccc(N/N=C/c2ccccc2)c(F)c1	-26.6	-1.7	-1.8	nt	36.0*
COc1ccccc1Nc1nc(-c2cccc(N3C(=O)c4ccccc4C3=O)c2)cs1	0.9	-5.7	4.1	1.8	15.5*
CC(/C=C1\SC(=S)N(CCCC(=O)Nc2ccc(C(=O)O)c(O)c2)C1=O)=C\c1ccccc1	nt	41.1*	nt	nt	-7.1
C#CCOc1ccc(Cl)cc1C=NO	nt	nt	nt	-0.3	nt
O=C(CC(=O)NN=Cc1ccccc1[N+](=O)[O-])NCCc1ccccc1	nt	nt	nt	5.5	nt
COCc1cc(C=NNC(=O)Cc2ccc(OC)cc2)ccc1OC	nt	nt	nt	1.5	nt
O=C(COC(=O)C1CC(=O)N(c2ccc3c(c2)OCCO3)C1)NC1CCCc2ccccc21 (stereo not given)	-2.0	-4.7	4.6	22.3*	-1.3
NC(=NCCc1c[nH]c2ccccc12)NC(=O)c1ccc(F)cc1	2.5	-21.4	-12.0	5.2	38.4*
C[C@H](CO)N1C[C@H](C)[C@@H](CN(C)C(=O)Nc2ccc3c(c2)OCO3)Oc2c(NC(=O)Nc3ccc(C(F)(F)F)cc3)cccc2C1=O	3.4	-16.6	-14.8	-0.7	21.2*
SMILES	SENP1 FRET inh	ATG4B inhibitor	NadD inh	UCH37 DUB inh	NR3A LBD binder
O=c1cc(-c2ccccc2)nc2cc(-c3ccco3)[nH]n12	-6.3	-3.4	-2.3	-30.6	10.3*
Clc1cccc(CSc2nnc(-c3c[nH]c4ccccc34)o2)c1	2.2	10.9	-10.7	1.9	15.7*
Cc1cc(-c2nc3ccccc3[nH]2)ccc1N	-1.7	-14.0	0.8	-99.2	-5.0
CCCOc1ccc(C(=O)N/N=C/c2c[nH]c3ccc(Br)cc23)cc1	2.8	-2.3	5.9	nt	37.4*
O=C(Nc1ccc(OC(F)F)cc1)Nc1cccc(C(F)(F)F)c1	-1.1	-1.6	-3.2	2.3	38.9*
O=C(NN=Cc1cccc(Oc2ccccc2)c1)c1ccccc1Br	nt	nt	nt	6.1	nt
O=C(CN1CCCCCC1)NN=Cc1cccc(Cl)c1Cl	nt	nt	nt	8.1	nt
CC(=Nc1nc2ccccc2n1C)c1cc(Cl)ccc1O	nt	nt	nt	-3.8	nt
CC(=O)Nc1ccc(S(=O)(=O)N2CCSC2c2ccc(Cl)cc2)cc1 (stereo not given)	3.1	-3.4	-7.6	-2.4	-5.8
O=C(NCCc1ccc(Cl)cc1)Nc1ccc(Cl)cc1	0.3	3.7	-7.9	5.2	20.1*
O=C1CC(c2ccccc2)CC(=O)C1Sc1ccc(Cl)cc1 (stereo not given)	-1.3	-3.4	3.3	4.0	14.8*
Cc1ccccc1NN=Cc1sc(=O)n(Cc2cccc(C(=O)O)c2)c1Cl	nt	nt	nt	14.4	nt
O=C(Cn1c(/C=C/c2ccccc2)nc2ccccc21)Nc1ccc(F)cc1	-0.6	-12.7	10.8	-288.5	14.4*
Cc1cn(S(=O)(=O)c2cc(Br)ccc2Br)cn1	1.0	-6.0	1.3	-1.2	10.0*
O=C(NN=Cc1cccc(NC(=O)c2ccc(Cl)cc2)c1)c1cccc(O)c1	nt	nt	nt	0.2	nt
Clc1ccc(Nc2ccc(NCc3ccccc3)nn2)cc1	-3.4	6.7	-4.8	1.5	23.8*
CCOC(=O)c1ccc(NC(=S)N2CCSC2c2ccc(Cl)cc2)cc1 (stereo not given)	0.1	0.9	-3.7	3.6	19.1*
COc1ccccc1NC(=O)c1ccccc1NC(=O)c1ccccn1	0.9	-4.5	-2.4	-11.0	0.2
COc1ccc(NC(=O)Nc2nnc(-c3ccccc3SCc3ccccc3)s2)cc1	0.7	-6.9	21.9	2.0	21.8*
O=C(N/N=C/c1c[nH]c2ccccc12)c1cccc(O)c1	-1.3	-8.1	-1.4	nt	25.7*
CC(C)NC(=O)Nc1cccc2c1O[C@H](CN(C)C(=O)NC1CCCCC1)[C@@H](C)CN([C@H](C)CO)C2=O	1.2	-3.7	-0.2	0.6	0.2
CC(Oc1ccccc1)c1ccnc2nc(N=CN(C)C)nn12 (stereo not given)	nt	nt	nt	-97.9	nt
CC12CC(O)C3c4ccc(O)cc4CCC3C1CCC2=NO (stereo not given)	nt	nt	nt	0.4	nt
CC1=NOC(=O)/C1=C\c1ccc(-c2cccc(Cl)c2)o1	-1.8	5.2	12.1	0.3	-3.3
Cc1cc(N(C)N=Cc2ccccc2O)nc(-c2ccccc2O)n1	nt	nt	nt	-16.2	nt
